Laboratory results from ChEMBL document CHEMBL4270646, “Novel antimalarial chloroquine- and primaquine-quinoxaline 1,4-di-N-oxide hybrids: Design, synthesis, Plasmodium life cycle stage profile, and preliminary toxicity studies” (Eur J Med Chem, 2018).
Activity calls are given as the source filed them. No cut-off for these calls is given here.

Assays:
Plasmodium falciparum [1] = assay: Antiplasmodial activity against chloroquine-sensitive Plasmodium falciparum 3D7 infected in human red blood cells assessed as reduction in parasite growth after 48 hrs by Hoechst 33342 staining based flow cytometric analysis; format: functional, organism-based; details: 3D7, 48 h
How it was run: (§1)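 Ring-stage cultures (>80% rings) at 1% parasitaemia in A+ human erythrocytes, 2% haematocrit. Medium RPMI 1640 with 10% A+ serum, 37°C, 5% CO2/5% O2. Compounds in DMSO at 1.56–100 µg/mL final, DMSO ≤1%. After 48 h, cells stained with Hoechst 33342 and 1×10^4 counted by flow cytometry. IC50 from logistic dose-response regression; three independent experiments in triplicate.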

Plasmodium falciparum [2] = assay: Antiplasmodial activity against the multidrug-resistant Plasmodium falciparum […] infected in human red blood cells assessed as reduction in parasite growth after 48 hrs by Hoechst 33342 staining based flow cytometric analysis; format: functional, organism-based; how it was run: as §1
[3] = Selectivity index, ratio of CC50 for human HepG2 cells to IC50 for multidrug-resistant Plasmodium falciparum […]; format: toxicity; details: read-out: Ratio CC50/IC50
How it was run: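 Selectivity index = HepG2 CC50 / FCR-3 IC50. CC50 from MTT assay after 48 h exposure, A550. IC50 from 48 h Hoechst 33342 flow-cytometry assay.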

[4] = Cytotoxicity against human HepG2 cells assessed as reduction in cell viability after 48 hrs by MTT assay; format: cell-based
How it was run: (§2)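 Cells seeded at 2 × 10^5 per well and allowed 24 h at 37°C, 5% CO2 to form a monolayer. Dilutions added in triplicate and incubated 48 h. MTT (2 mg/mL) then added for 4 h, followed by DMSO for 20 min at room temperature. Absorbance read at 550 nm; DMSO diluent and untreated cells served as negative controls. CC50 derived from the curve.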

Plasmodium berghei [5] = assay: Antiplasmodial activity against GFP-harboring Plasmodium berghei sporozoites infected in human HepG2 cells assessed as reduction in parasite growth treated every 24 hrs by DAPI staining-based fluorescence microscopic analysis; format: functional, organism-based; details: HepG2, 24 h
How it was run: (§3)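 Collagen-coated wells seeded with HepG2 (P. berghei), HepG2-CD81 (P. yoelii) or primary human hepatocytes (P. falciparum). Sporozoites added: 5×10^3 to 1×10^4 per well to the cell lines, 2.5×10^4 per well to hepatocytes. Compounds given at infection: top 10 µg/mL plus seven serial dilutions, renewed at 3 h and then every 24 h. Cultures grown 40 h (cell lines) or 8 days (hepatocytes) at 37°C. Methanol-fixed, HSP70 immunolabelled, DAPI counterstained. IC50 from logistic regression; triplicate.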

Plasmodium yoelii [6] = assay: Antiplasmodial activity against Plasmodium yoelii 17XNL sporozoites infected in BALB/c mouse assessed as parasite burden at 100 mg/kg, po measured at day 4 by […] (reference value: 0.06%); format: functional
How it was run: (§4)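 BALB/c mice (6-8 weeks, 20-23 g), n=4 per hybrid group and n=5 per control. Dosed orally at 100 mg/kg (100 µL) on days -1, 0, +1 and +2. Vehicle was DMSO 100%; primaquine diphosphate given at 30 mg/kg daily. On day 0, 5 x 10^3 cryopreserved P. yoelii 17XNL sporozoites injected i.v. Parasitaemia read by Giemsa smear and SYBR Green flow cytometry. Groups compared by Kruskal-Wallis test.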

[7] = Selectivity index, ratio of CC50 for human HepG2 cells to IC50 for GFP-expressing Plasmodium berghei sporozoites; format: toxicity; details: read-out: Ratio CC50/IC50
How it was run: (§5)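 Selectivity index = CC50 (matching cell) / IC50 (matching parasite). Cell–parasite pairs: HepG2-CD81 with P. yoelii, HepG2 with P. berghei, human hepatocytes with P. falciparum.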

[8] = Selectivity index, ratio of CC50 for human primary hepatocytes to IC50 for GFP-expressing Plasmodium falciparum sporozoites; format: toxicity; details: read-out: Ratio CC50/IC50; how it was run: as §5
[9] = Cytotoxicity against human primary hepatocytes assessed as reduction in cell viability after 48 hrs by MTT assay; format: cell-based, Hepatocyte; how it was run: as §2
Plasmodium falciparum [10] = assay: Antiplasmodial activity against GFP-harboring Plasmodium falciparum sporozoites infected in human primary hepatocytes assessed as reduction in parasite growth treated every 24 hrs by DAPI staining-based fluorescence microscopic analysis; format: functional, organism-based; how it was run: as §3
[11] = Cytotoxicity against human HepG2 cells expressing CD81 assessed as reduction in cell viability after 48 hrs by MTT assay; format: cell-based; how it was run: as §2
Mus musculus [12] = assay: Acute toxicity in BALB/c mouse assessed as ulcerated congestion in stomach at 500 mg/kg, po administered as single dose measured at day 14 by […]; format: organism-based; details: in vivo
How it was run: (§6)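 Female BALB/c mice, groups of three, single oral dose; vehicle DMSO 100% for controls. Mice euthanised with CO2 on day 14, or earlier if suffering. Gross necropsy performed. Spleen, liver and kidney fixed in formaldehyde 37%, stained with haematoxylin and eosin and examined by light microscopy.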

[13] = Selectivity index, ratio of CC50 for human HepG2 cells expressing CD81 to IC50 for GFP-expressing Plasmodium yoelii sporozoites; format: toxicity; details: read-out: Ratio CC50/IC50; how it was run: as §5
Mus musculus [14] = assay: Acute toxicity in BALB/c mouse assessed as necrosis of liver at 500 mg/kg, po administered as single dose measured at day 14 by haematoxylin and eosin staining based microscopic analysis; format: organism-based; details: in vivo; how it was run: as §6
Plasmodium yoelii [15] = assay: Antiplasmodial activity against Plasmodium yoelii 17XNL sporozoites infected in BALB/c mouse assessed as pre-patent time period of parasitaemia at 100 mg/kg, po measured at day 4 by […]; format: functional; how it was run: as §4
Plasmodium yoelii [16] = assay: Antiplasmodial activity against Plasmodium yoelii 17XNL sporozoites infected in BALB/c mouse assessed as parasite reduction at 100 mg/kg, po measured at day 1 to day 4 by […]; format: functional, organism-based; how it was run: as §4
Plasmodium yoelii [17] = assay: Antiplasmodial activity against GFP-harboring Plasmodium yoelii sporozoites infected in human HepG2 cells expressing CD81 assessed as reduction in parasite growth treated every 24 hrs by DAPI staining-based fluorescence microscopic analysis; format: functional, organism-based; details: HepG2, 24 h; how it was run: as §3
Mus musculus [18] = assay: Acute toxicity in BALB/c mouse assessed as necrosis of kidney at 500 mg/kg, po administered as single dose measured at day 14 by haematoxylin and eosin staining based microscopic analysis; format: organism-based; details: in vivo; how it was run: as §6
Plasmodium yoelii [19] = assay: Antiplasmodial activity against Plasmodium yoelii 17XNL sporozoites infected in BALB/c mouse assessed as decrease in parasitaemia in blood at 100 mg/kg, po measured at day 4 by […] relative to control; format: functional; set-up: scale not given: the % may be the effect or the level left; how it was run: as §4
Plasmodium berghei [20] = assay: (§7) Antiplasmodial activity against GFP-expressing gametocytes of Plasmodium berghei sporozoites in Anopheles stephensi mosquitoes feeded on blood from infected Swiss mouse assessed as reduction in mosquito infection at 100 mg/kg, ip pretreated for 1.5 hrs followed by blood feeding of mosquito and measured at 8 days post mosquitoes infection by fluorescence microscopic method relative to control; format: functional; set-up: scale not given: the % may be the effect or the level left
How it was run: (§8)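 Swiss mice (female, 6 weeks) infected i.p. with PbGFP-infected red cells (200 µL, 3000 parasites/µL). Gametocytes monitored 4 days by Giemsa smear and exflagellation. Hybrid given i.p. at 100 mg/kg in DMSO 1.5 h before A. stephensi fed 1 h on mice with 1% gametocytes. Controls were untreated and DMSO-treated mice. Thirty mosquitoes per group dissected after 8 days. Midgut oocysts counted by fluorescence microscopy against control mosquitoes taken as 100%.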

Plasmodium berghei [21] = assay: Potency index, ratio of primaquine IC50 to compound IC50 for GFP-expressing Plasmodium berghei sporozoites infected in human HepG2 cells; format: functional
Plasmodium berghei [22] = assay: as §7, with “reduction in number of oocysts in mosquito midgut” for “reduction in mosquito infection”, “in mosquito midgut at 100” for “in mosquito infection at 100”; format: functional; set-up: scale not given: the % may be the effect or the level left; how it was run: as §8
Plasmodium falciparum [23] = assay: Antiplasmodial activity against GFP-harboring Plasmodium falciparum sporozoites infected in human primary hepatocytes assessed as reduction in parasite growth at 10 ug/ml treated every 24 hrs by DAPI staining-based fluorescence microscopic analysis; format: functional, organism-based; how it was run: as §3
Plasmodium yoelii [24] = assay: Antiplasmodial activity against GFP-harboring Plasmodium yoelii sporozoites infected in human HepG2 cells expressing CD81 assessed as reduction in parasite growth at 10 ug/ml treated every 24 hrs by DAPI staining-based fluorescence microscopic analysis; format: functional, organism-based; how it was run: as §3
Plasmodium berghei [25] = assay: Antiplasmodial activity against GFP-harboring Plasmodium berghei sporozoites infected in human HepG2 cells assessed as reduction in parasite growth at 10 ug/ml treated every 24 hrs by DAPI staining-based fluorescence microscopic analysis; format: functional, organism-based; how it was run: as §3

Row | Structure (SMILES) | IC50 (Plasmodium falciparum [1]) | IC50 (Plasmodium falciparum [2]) | selectivity ratio [3] | CC50 at 48 h [4] | IC50 (Plasmodium berghei [5]) | Activity (Plasmodium yoelii [6]) | selectivity ratio [7] | selectivity ratio [8] | CC50 at 48 h [9] | IC50 (Plasmodium falciparum [10]) | CC50 at 48 h [11] | selectivity ratio [13] | IC50 (Plasmodium yoelii [17]) | other results
1 | COc1ccc2c(c1)[n+]([O-])c(C(=O)NCCNc1ccnc3cc(Cl)ccc13)c(C)[n+]2[O-] | 2.11 µM | 2.07 µM | 44.8 | 92.7 µM | – | – | – | – | – | – | – | – | – | –
2 | COc1cc(NC(C)CCCNC(=O)c2c(C)[n+]([O-])c3cc(C)c(C)cc3[n+]2[O-])c2ncccc2c1 (centres undefined) | 30.8 µM | 52.9 µM | > 3.82 | > 202 µM | 11.3 µM | 0.06% | > 17.8 | 20.2 | > 202 µM | 8.11 µM | > 202 µM | – | – | –
3 | COc1cc(NC(C)CCCN)c2ncccc2c1 (centres undefined) [PRIMAQUINE] | 9.86 µM | 1.1 µM | 109 | 120 µM | 3.65 µM | – | 33 | 136 | – | – | 69.8 µM | 32.8 | 2.13 µM | Activity (Mus musculus [12]): Toxic; Activity (Mus musculus [14]): Non-Toxic; Time (Plasmodium yoelii [15]): 24 h; Activity (Plasmodium yoelii [16]): inactive; Activity (Mus musculus [18]): Non-Toxic; Activity (Plasmodium yoelii [19]): 100%
4 | COc1cc(NC(C)CCCNC(=O)c2c(C)[n+]([O-])c3ccc(C)cc3[n+]2[O-])c2ncccc2c1 (centres undefined) | 44.9 µM | 50.6 µM | 2.17 | 110 µM | 6.34 µM | 0.03% | 17.3 | 28.6 | > 207 µM | 7.21 µM | > 207 µM | 14.7 | 14 µM | –
5 | COc1cc(NC(C)CCCNC(=O)c2c(C)[n+]([O-])c3ccc(Cl)cc3[n+]2[O-])c2ncccc2c1 (centres undefined) | 62.6 µM | 36.1 µM | 3.34 | 155 µM | 1.14 µM | 0.01% | 136 | 54.5 | > 198 µM | 3.64 µM | > 198 µM | 34.7 | 5.71 µM | Activity (Plasmodium berghei [20]): 23%; Ratio IC50 (Plasmodium berghei [21]): 3.2; Activity (Plasmodium berghei [22]): 77%
6 | COc1cc(NC(C)CCCNC(=O)c2c(C)[n+]([O-])c3ccc(OC)cc3[n+]2[O-])c2ncccc2c1 (centres undefined) | 27 µM | 30.7 µM | > 6.63 | > 204 µM | 14.1 µM | 0.02% | > 14.5 | – | > 204 µM | – | > 204 µM | – | – | inhibition (Plasmodium falciparum [23]): inactive; inhibition (Plasmodium yoelii [24]): inactive
7 | Cc1c(C(=O)NCCNc2ccnc3cc(Cl)ccc23)[n+]([O-])c2ccccc2[n+]1[O-] | 0.78 µM | 1.9 µM | 30.6 | 58.2 µM | – | – | – | – | – | – | – | – | – | –
8 | Cc1ccc2c(c1)[n+]([O-])c(C(=O)NCCNc1ccnc3cc(Cl)ccc13)c(C)[n+]2[O-] | 0.57 µM | 2.24 µM | 14 | 31.4 µM | – | – | – | – | – | – | – | – | – | –
9 | Cc1cc2c(cc1C)[n+]([O-])c(C(=O)NCCNc1ccnc3cc(Cl)ccc13)c(C)[n+]2[O-] | 0.68 µM | 0.9 µM | 71.7 | 64.5 µM | – | – | – | – | – | – | – | – | – | inhibition (Plasmodium berghei [25]): inactive; inhibition (Plasmodium falciparum [23]): inactive; inhibition (Plasmodium yoelii [24]): inactive
10 | CCN(CC)CCCC(C)Nc1ccnc2cc(Cl)ccc12 (centres undefined) [CHLOROQUINE] | – | – | – | 137 µM | – | – | – | – | – | – | – | – | – | –
11 | Cc1c(C(=O)NCCNc2ccnc3cc(Cl)ccc23)[n+]([O-])c2cc(Cl)ccc2[n+]1[O-] | 0.52 µM | 0.4 µM | 54.6 | 21.8 µM | 10.1 µM | – | 2.15 | 9.56 | 61.1 µM | 6.39 µM | 69.9 µM | 4.78 | 14.6 µM | –
